Assay results: ChEMBL document CHEMBL1136517, “Optimization of alpha-acylaminoketone ecdysone agonists for control of gene expression” (Bioorg Med Chem Lett, 2003)

Columns and labels:
Ecdysone receptor [1] = biological target: T1, Ecdysone receptor (Bombyx mori, UniProt P49881); assay: Dose affording 50% of maximum transactivation for ecdysone receptor from Bombyx mori (BmEcR) and a beta-galactosidase reporter gene in HEK293 cell-line; assay type: functional, cell-based
T1 sequence (P49881 whole entry): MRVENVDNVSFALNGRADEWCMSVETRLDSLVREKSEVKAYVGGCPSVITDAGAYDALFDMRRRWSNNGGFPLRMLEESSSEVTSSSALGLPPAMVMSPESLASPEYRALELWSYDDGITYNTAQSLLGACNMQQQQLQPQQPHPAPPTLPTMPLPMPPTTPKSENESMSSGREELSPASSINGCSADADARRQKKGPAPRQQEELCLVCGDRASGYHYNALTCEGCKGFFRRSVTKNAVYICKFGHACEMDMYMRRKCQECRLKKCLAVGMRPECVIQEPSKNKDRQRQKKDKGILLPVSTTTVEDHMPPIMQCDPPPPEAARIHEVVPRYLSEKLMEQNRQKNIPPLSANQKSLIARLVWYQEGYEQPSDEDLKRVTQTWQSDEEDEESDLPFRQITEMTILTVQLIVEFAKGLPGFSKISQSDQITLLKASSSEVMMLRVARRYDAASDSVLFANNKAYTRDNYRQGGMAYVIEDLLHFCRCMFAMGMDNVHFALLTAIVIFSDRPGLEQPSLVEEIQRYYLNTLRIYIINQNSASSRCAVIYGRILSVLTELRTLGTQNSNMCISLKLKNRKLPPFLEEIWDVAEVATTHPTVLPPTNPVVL
How it was run: (§1)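 HEK-293 clone Z3 stably expressing BmEcR with a β-galactosidase reporter, selected with G418 (450) and puromycin (100 ng/mL). Cells seeded at 2.5 × 10⁴ cells/mL and held 24 h at 37 °C in 5% CO₂. Ligands came from 10 mM DMSO stocks diluted […] in medium, with final DMSO 0.03%. Bioluminescent β-gal read at 48 h, room temperature. Fold induction is treated RLU over DMSO RLU. EC50 is the dose giving 50% of maximum transactivation. RMFI is maximum expression relative to that of the standard agonist control.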

Ecdysone receptor [2] = biological target: T2, Ecdysone receptor (Choristoneura fumiferana, UniProt O77240); assay: Dose affording 50% of maximum transactivation for ecdysone receptor from Choristoneura fumiferana (CfEcR) and a luciferase reporter gene in CHO cells; assay type: functional, cell-based
T2 sequence (O77240 whole entry): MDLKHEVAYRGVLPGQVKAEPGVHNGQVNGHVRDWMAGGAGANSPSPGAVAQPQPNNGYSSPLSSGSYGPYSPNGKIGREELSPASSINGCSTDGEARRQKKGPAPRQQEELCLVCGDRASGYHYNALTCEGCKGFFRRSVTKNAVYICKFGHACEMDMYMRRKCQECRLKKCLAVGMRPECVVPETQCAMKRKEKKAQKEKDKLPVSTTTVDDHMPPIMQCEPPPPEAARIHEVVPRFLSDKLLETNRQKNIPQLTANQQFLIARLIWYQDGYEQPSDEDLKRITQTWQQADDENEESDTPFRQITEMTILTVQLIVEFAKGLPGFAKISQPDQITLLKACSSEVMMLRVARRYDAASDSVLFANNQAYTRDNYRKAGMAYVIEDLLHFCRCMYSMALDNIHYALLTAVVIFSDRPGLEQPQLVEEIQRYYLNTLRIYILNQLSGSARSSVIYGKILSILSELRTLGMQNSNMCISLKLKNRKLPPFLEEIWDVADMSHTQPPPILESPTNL
How it was run: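 CHO cells stably carrying GAL4 DBD(1-147)-CfEcR(DEF) and VP16-bRXR-LmUSP chimera cassettes (Zeocin selection), plus GAL4 RE-luciferase reporter (clone 27-63, hygromycin). Cells plated at 2.5 × 10⁴ cells mL⁻¹. DMSO ligand stocks diluted 300-fold; 8 concentrations, 33 to 0.01. Luciferase read 48 h after treatment. Value is the dose giving 50% of maximum transactivation.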

[3] = biological target: T3, Ecdysone receptor (Bombyx mori) (UniProt P49881); assay: Ratio of maximum level of gene expression (ecdysone receptor and beta-galactosidase receptor) of compound to maximum level of gene expression with GSTM-E expressed as RMFI; assay type: functional; how it was run: as §1
T3 sequence (whole entry): T1 sequence (P49881 whole entry)

[4] = biological target: T4, Ecdysone receptor (Choristoneura fumiferana) (UniProt O77240); assay: Ratio of maximum level of gene expression (ecdysone receptor and luciferase gene) of compound to maximum level of gene expression with GSTM-E expressed as RMFI; assay type: functional
T4 sequence (whole entry): T2 sequence (O77240 whole entry)
How it was run: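 CHO clone 27-63 stably carries GAL4 DBD–CfEcR(DEF) plus VP16–RXR/LmUSP chimera, selected with Zeocin. A GAL4-RE luciferase reporter was added and selected with hygromycin. Cells plated at 2.5 × 10⁴ cells/mL. DMSO ligand stocks diluted 300-fold, tested at 8 concentrations from 33 to 0.01. Luciferase measured 48 h after treatment. RMFI is maximum expression relative to that of the standard agonist control.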

SMILES	EC50 (Ecdysone receptor [1])	EC50 (Ecdysone receptor [2])	Ratio [3]	Ratio [4]
COc1ccccc1C(=O)C1(NC(=O)c2cccc(OC)c2C)CCCC1	5160 nM	6610 nM	0.7	0.67
CCC(CC)(NC(=O)c1cccc(OC)c1C)C(=O)c1cc(C)cc(C)c1	4530 nM	6230 nM	0.61	0.54
CCc1c(OC)cccc1C(=O)NN(C(=O)c1cc(C)cc(C)c1)C(C)(C)C	250 nM	410 nM	1	1
CCc1c(C(=O)NC2(C(=O)c3cc(C)cc(C)c3)CCCCC2)ccc2c1OCCO2	740 nM	390 nM	0.89	0.91
CCc1ccc(C(=O)NC2(C(=O)c3cc(C)cc(C)c3)CCCCC2)cc1	1510 nM		0.63	
COc1ccccc1C(=O)C1(NC(=O)c2cccc(OC)c2C)CCCCC1	980 nM	1030 nM	0.84	0.71
COc1cccc(C(=O)NC2(C(=O)c3cc(C)cc(C)c3)CC2)c1C	20400 nM	33300 nM	0.22	0.09
Cc1cc(C)cc(C(=O)C2(NC(=O)c3ccc4c(c3C)OCO4)CCCCC2)c1	3680 nM	3220 nM	0.81	0.91
COc1cccc(C(=O)NC2(C(=O)c3cc(C)cc(C)c3)CCSCC2)c1C	1600 nM	1800 nM	0.98	0.85
COc1cccc(C(=O)NN(C(=O)c2cc(C)cc(C)c2)C(C)(C)C)c1C [METHOXYFENOZIDE]	100 nM	280 nM	1.03	1.02
COc1cccc(C(=O)NC2(C(=O)c3cc(C)cc(C)c3)CCCCC2)c1C	1410 nM	1110 nM	0.99	0.96
COc1cccc(C(=O)NC(C)(C)C(=O)c2cc(C)cc(C)c2)c1C	10000 nM	41900 nM	0.17	0.29
CCc1c(OC)cccc1C(=O)NC1(C(=O)c2cc(C)cc(C)c2)CCCCC1	1810 nM	1250 nM	0.85	0.89
COc1cccc(C(=O)NC2(C(=O)c3cc(C)cc(C)c3)CCS(=O)(=O)CC2)c1C	15000 nM	30000 nM	0.1	0.04
COc1cccc(C(=O)NC2(C(=O)c3cc(C)cc(C)c3)CCCCCC2)c1C	1610 nM	2970 nM	0.69	0.88
COc1cccc(C(=O)NC2(C(=O)c3cc(C)cc(C)c3)CCOCC2)c1C	10000 nM	10000 nM	0.18	0.96
COc1cccc(C(=O)NC2(C(=O)c3cc(C)cc(C)c3)CCC2)c1C	8520 nM	10000 nM	0.69	0.89
COc1cccc(C(=O)NC2(C(=O)c3cc(C)cc(C)c3)CCCC2)c1C	1870 nM	1910 nM	0.85	0.86
COc1ccccc1C(=O)C1(NC(=O)c2cccc(OC)c2C)CCCCCC1	1940 nM	3360 nM	0.78	0.66
